Assay results as given in ChEMBL document CHEMBL1152641, “Effect of potential amine prodrugs of selective neuronal nitric oxide synthase inhibitors on blood-brain barrier penetration” (Bioorg Med Chem, 2009).

How the values were obtained:
Mus musculus [1] = assay: Plasma concentration in mouse at 10 umol/kg, ip; type: ADME, organism-based; settings: in vivo
How it was run: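 Mice were given an i.p. injection of a 1 mM PBS solution (100 μL per 10 g) and sampled at 10 min. Heparinized blood was centrifuged and the plasma flash-frozen at −20 °C. Plasma plus internal standard was diluted in 2% acetic acid, cleaned by mixed-mode cation-exchange SPE, and quantified by positive-ESI LC-MS/MS (MRM) against triplicate standard curves; values as SEM.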

Brain [2] = assay: Drug level in mouse brain at […], ip; type: ADME, organism-based; settings: in vivo, read-out: Drug uptake
How it was run: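 Mice were dosed i.p. with compound diluted in PBS to 1 mM, at 100 μL per 10 g, and sampled 10 min later. Brains were PBS-perfused through the left ventricle, removed, flash-frozen, homogenized in 2% formic acid water/acetonitrile (2:1) with internal standard, then cleaned by cation-exchange SPE. Quantified by positive-ESI LC-MS/MS against triplicate standard curves; μg/g converted to μM assuming density 1 g/mL; SEM.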

[3] = Ratio of drug level from brain to blood in mouse at 10 umol/kg, ip; type: ADME, tissue-based
Plasma [4] = assay: Metabolic stability in mouse plasma after 40 mins by HPLC in presence of NADPH
[5] = Metabolic stability in rat liver microsomes assessed compound remaining after 40 mins by HPLC in presence of NADPH; type: ADME, Microsome; settings: read-out: Stability
How it was run: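 Compound (10 μL of 300 μM stock) in PBS with NADPH regeneration solutions A/B was equilibrated at 37 °C. Rat liver microsomes were added and samples incubated for 0, 10, 20 or 40 min. Reactions were quenched with acetonitrile, chilled to 0 °C, centrifuged, dried and reconstituted in 2% formic acid. HPLC peak areas were normalized to t = 0; minaprine served as activity control.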

Brain [6] = assay: Metabolic stability in mouse brain homogenate assessed degradation by HPLC in presence of NADPH; type: ADME, tissue-based
How it was run: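 Three fresh mouse brains were each homogenized in PBS (pH 7.4) with NADPH regeneration buffers A and B, then pooled. Compound was added from a 200 μM stock and incubated at 37 °C for 0, 10, 20 and 40 min. Samples were heat-stopped at 95 °C for 1 min. HPLC UV read-out was at 310 or 260 nm depending on the compound. Peak-area ratio to internal standard was normalized to t = 0.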

Mus musculus [7] = assay: Toxicity in mouse at 3.7 mg/kg, ip; type: organism-based; set-up: dose 3.7 mg/kg, route intraperitoneal; settings: in vivo
Plasma [8] = assay: Metabolic stability in mouse plasma assessed as half life in presence of NADPH; type: ADME, cell-free
How it was run: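 Fresh heparinized mouse plasma was supplemented with NADPH regenerating system (solutions A and B), and compound was added from a 200 μM stock. Incubation was at 37 °C, with samples taken at 0, 10, 20 and 40 min. Samples were quenched with acetonitrile plus internal standard, centrifuged, dried and run on HPLC. Compound/internal-standard ratio was normalized to the t = 0 ratio.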

Liver microsomes = assay: Metabolic stability in rat liver microsomes assessed degradation by HPLC in presence of NADPH; type: ADME, Microsome
How it was run: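 Rat liver microsomes were added to PBS containing NADPH regeneration buffers A and B and compound (from a 300 μM stock), pre-equilibrated at 37 °C. Incubation was at 37 °C for 0, 10, 20 and 40 min. Samples were quenched with acetonitrile, chilled, centrifuged, dried and reconstituted in 2% formic acid for HPLC. Peak area was normalized to t = 0. Minaprine was run in parallel as a P450 activity control.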

| SMILES | concentration (Mus musculus [1]) | concentration (Brain [2]) | Kp [3] | remaining at 40 min [5] | also measured |
| --- | --- | --- | --- | --- | --- |
| Cc1cc(N)nc(C[C@@H]2CNC[C@@H]2NCCNCCc2cccc(F)c2)c1 | 1600 nM | 39 nM | 0.024 |  |  |
| CC(OC(=O)N[C@@H](CCCNC(=N)N[N+](=O)[O-])CNc1ccccc1)OC(=O)C(C)(C)C (stereo partly specified) |  |  |  |  | Stability (Plasma [4]): Unstable |
| COC(=O)N(CCO[C@H]1CNC[C@H]1Cc1cc(C)cc(N)n1)CCc1cccc(F)c1 (racemic) | 1210 nM | 18 nM | 0.015 | > 80% |  |
| Cc1cc(N)nc(C[C@@H]2CNC[C@@H]2OCCN(CCc2cccc(F)c2)C(=O)OCc2ccccc2)c1 (racemic) | 490 nM | 9 nM | 0.018 | > 60% |  |
| CC(=O)N(CCO[C@H]1CNC[C@H]1Cc1cc(C)cc(N)n1)CCc1cccc(F)c1 (racemic) | 4600 nM | 39 nM | 0.008 | > 80% |  |
| Cc1cc(N)nc(C[C@@H]2CNC[C@@H]2OCCN=[N+]=[N-])c1 (racemic) |  |  |  |  | Stability (Brain [6]): Stable; Stability (Plasma [4]): Stable |
| Cc1cc(N)nc(C[C@@H]2CNC[C@@H]2OCCNCCc2cccc(F)c2)c1 (racemic) | 1600 nM | 73 nM | 0.046 |  | Activity (Mus musculus [7]): Non-toxic |
| CC(OC(=O)N[C@@H](CCCNC(=N)N[N+](=O)[O-])CNc1ccccc1)OC(=O)C(C)(C)C (single isomer, unassigned; diastereomer 1) |  |  |  |  | t1/2 (Plasma [8]): 10 min |
| CC(OC(=O)N[C@@H](CCCNC(=N)N[N+](=O)[O-])CNc1ccccc1)OC(=O)C(C)(C)C (single isomer, unassigned; diastereomer 2) |  |  |  |  | t1/2 (Plasma [8]): 30 min; Stability (Brain [6]): Unstable; Stability (Liver microsomes): Unstable |
